The full list was thinned out, with hits kept by preference.
Insulin prom act = TRM-6 insulin promoter activation; TRM-6 cells (human fetal islet line), insulin promoter eGFP reporter, imaging; plate-scaled: unstimulated 0, stimulated control 100; activation, % at 2 µM; actives 0.81% (n = 130,000);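 active means activation at 2 µM above a set limit, confirmed on inspection of the cell images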;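 further: share of cells whose green reporter signal exceeds an intensity cutoff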
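Test system: TRM-6 insulin promoter–eGFP reporter cells / Quantity: 1,000 cells per well / Reagent: tamoxifen inducer, 0.75 µM, in seeding medium / Compound dosing: 2 µM final, single concentration / Schedule: overnight tamoxifen, then two-day compound incubation at 37 °C / Measured by: automated fluorescence imaging of paraformaldehyde-fixed, Hoechst-counterstained cells, green channel / Read-out: percent activation from GFP-positive cell fraction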
Starred values were filed as active, the others as inactive.

SMILES	Insulin prom act
CCOc1ccc(C(=O)NC(=S)Nc2ccccc2N2CCC(C)CC2)cc1[N+](=O)[O-]	-7.1
COC(=O)c1[nH]c2ccccc2c1NC(=O)CN1CCN(c2cccc(OC)c2)C(C)C1 (stereo not drawn)	-9.4
CCOC(=O)c1ccccc1NC(=O)CN(c1ccc(OCC)cc1)S(C)(=O)=O	386.7*
CCC(CC)c1nnc(NC(=O)CS(=O)(=O)Cc2ccccc2)s1	-42.9
O=C(CCn1c(=O)c2ccccc2n(CC(=O)NC2CCCC2)c1=O)NCc1ccco1	-7.1
CSc1ccc(/C=N/NC(=O)c2sccc2C)cc1	-3.2
Cc1ccc(CC2SC(=O)NC2=O)cc1Cl (stereo not drawn)	8.8
CCC(=O)/C=C1/Sc2ccccc2N1CC	328.6
CC1=NN(c2cccc(C(=O)O)c2)C(=O)/C1=C\C=C\c1ccco1	455.6*
Cc1nn(-c2ccccc2)c(C)c1/C=N/n1c(-c2ccc(Cl)cc2)n[nH]c1=S	0.0
COc1cc(CCC(=O)Nc2cccc(S(=O)(=O)N(C)C)c2)cc(OC)c1OC	0.0
COc1ccc(C)cc1NC(=O)CSc1nnc(COc2ccc(Cl)cc2)n1Cc1ccco1	141.7*
CCCCN(CCCC)Cc1ccc(C(=O)NNC(=O)Nc2ccc(F)cc2)o1	0.0
Cc1cccc(Cn2ccc(NC(=O)c3ccc4c(c3)OCO4)n2)c1	7.1
CC(C)OCCCNC(=O)CN1CCN(Cc2ccccc2Cl)C1=O	-3.2
O=C1c2cccnc2Oc2ccc(Cl)cc2N1Cc1ccc(F)cc1	9.4
Cc1ccc(CNC(=O)Cn2cccc2C(=O)c2ccccc2)cc1	5.4
CC(C)Cc1cc(C(=O)NCc2cccs2)no1	-100.0
COc1cc(OC)c2c(c1)C(=O)OC2	6.7
Cc1ccccc1-c1nc(Cc2ccc(Cl)cc2)no1	102.9*
Cc1ccc(N2CC(C(N)=O)CC2=O)cc1C (stereo not drawn)	542.9*
COc1ccc(C2(C(=O)Nc3ccc(C(=O)O)cc3)CCOCC2)cc1	-95.5
CCc1nc(SCC(=O)Nc2nnc(CC)s2)c2c(C)c(C)sc2n1	253.8*
CCCCOP(=O)(OCCCC)C1(NS(=O)(=O)c2ccccc2)C=CC(=O)c2ccccc21 (stereo not drawn)	7.3
CC(C(=O)Nc1ccc(C#N)cc1)N(C)CC(=O)Nc1ccccc1Br (stereo not drawn)	9.1
SMILES	Insulin prom act
CC(C)CNC(=O)CC(c1ccccc1)c1ccccc1	0.0
Cc1cc(Cl)c(OCCCN2CCCCC2)c(Br)c1	146.2
Cc1oc(-c2ccccc2F)nc1CN1CCC(C(=O)NC2CCCc3ccccc32)CC1 (stereo not drawn)	-85.7
OC(CN1CCN(c2ccccc2)CC1)Cn1c2ccccc2c2ccccc21 (stereo not drawn)	-8.3
CCOc1ccc(C(=O)N(Cc2ccc(OC)cc2)Cc2cc3cc(OC)ccc3[nH]c2=O)cc1	-9.4
Cc1ccc(N2C(=O)/C(=C\c3ccco3)SC2=S)cc1	-2.9
Cc1ccc(C(=O)OCc2c(C)noc2C)cc1NC(=O)c1ccco1	-3.7
O=C1c2cccc3cccc(c23)C(=O)N1CC1CCN(S(=O)(=O)c2ccc(F)cc2)CC1	0.0
N#C/C(=C/c1cccs1)c1nc2ccccc2[nH]1	-75.0
CCC(C)N1C(=O)/C(=C/c2c(NCCCOC(C)C)nc3c(C)cccn3c2=O)SC1=S (stereo not drawn)	163.9*
O=C(CSc1nnc(-c2cc3ccccc3cc2O)n1Cc1ccco1)c1ccc(F)cc1	-6.1
Cc1ccc(S(=O)(=O)N2CCN(C(=O)COc3ccc(NC(=O)c4ccco4)cc3)CC2)cc1	106.7
CCN(CC)c1ccc(/C=C(/C#N)C(=O)NCc2ccccc2)o1	168.6
N#C/C(=C/c1ccc(N2CCCCCC2)o1)c1cccc(F)c1	1.4
COc1ccc(/C=C2/C(=O)N=C(N)N2C)cc1OC	252.2*
CC(C)C(=O)Nc1cccc(S(=O)(=O)c2cccc(NC(=O)C(C)C)c2)c1	487.5*
CCOc1ccc(OCC)c(C2C(C#N)=C(N)N(c3cccnc3)C3=C2C(=O)CC(C)(C)C3)c1 (stereo not drawn)	254.5
CN(C)CCNc1ncnc2ccccc12	3.2
Cc1ccc(S(=O)(=O)Nc2cnn(-c3ccccc3)c(=O)c2Cl)cc1	-6.7
COc1cccc(C2C3CN(C)CC=C3C(C#N)=C(N)C2(C#N)C#N)c1OC (stereo not drawn)	147.2*
CN1/C(=C\C(=O)Nc2ccc(Br)cc2)C(C)(C)c2ccccc21	0.0
COc1ccc(OC)c2[nH]c(=O)c(CCNC(=O)c3ccc4c(c3)OCO4)cc12	9.1
COc1ccc(NC(=O)N2CCC(c3nc4ccccc4[nH]3)CC2)cc1	-2.3
COc1cccc(C(=O)Nc2cccc(C(=O)NCC(C)C)c2)c1	1.3
COc1ccc(CCNC(=O)c2cc(S(=O)(=O)N3CCC4(CC3)OCCO4)ccc2F)cc1OC	0.0
SMILES	Insulin prom act
CC(C)Oc1ccc(/C(O)=C2/C(=O)C(=O)N(CCN3CCOCC3)C2c2ccccc2)cc1 (stereo not drawn)	2.9
Cc1ccc(C)n1NC(=O)c1cccc(Cl)c1	-4.3
C=CCn1c(SCC(=O)NC2CCCCC2)nnc1-c1ccc(OC)cc1	114.3
Cc1nc2ccccc2n2c(-c3ccccc3)c3c(=O)n(C)c(=O)n(C)c3c12	171.4
Cc1ccnc(NC(=O)CS(=O)(=O)Cc2ccccc2)c1	550.0*
CCN=C1SC(CC(=O)NCCc2ccc(OC)c(OC)c2)C(=O)N1CC (stereo not drawn)	0.0
C=C(C)C1CC=C(C)/C(=N/NC(=O)C2CC2c2ccccc2)C1 (stereo not drawn)	-6.7
CCN(CCC(=O)Nc1cc([N+](=O)[O-])ccc1OC)Cc1ccccc1	0.0
O=[N+]([O-])c1ccccc1CSc1nc2ccccc2o1	0.0
CC12CCC(C(=O)N3CCc4ccccc43)(CC1=O)C2(C)C (stereo not drawn)	513.8*
COc1ccc(CCNC(=O)CN2CCC(C)CC2)cc1OC	-5.4
Cc1ccc2nc(N3CCOCC3)c(C=O)c(=O)n2c1	7.7
Cc1ccc(C(=O)NCCSC(C)(C)C)cc1[N+](=O)[O-]	-8.3
O=C(NCc1cccnc1)c1cc(-c2ccccc2)on1	31.8
COc1ccc(N(CC(=O)Nc2ccc(S(=O)(=O)N3CCCCC3)cc2)S(C)(=O)=O)cc1OC	9.3
CCC(=O)N1C(=O)C2(Nc3ccccc3N2)c2ccccc21	8.1
C=CCn1c(-c2ccc(Cl)cc2)cnc1SC(C)C(=O)NC(N)=O (stereo not drawn)	357.1*
CN(C)C(=O)C1C2NC(=S)N(c3ccc(Cl)cc3)C1(C)Oc1ccc(Cl)cc12 (stereo not drawn)	6.7
CC1=C(C(=O)OCc2ccccc2)C(c2cccnc2)n2nnnc2N1 (stereo not drawn)	-2.9
C=CCN1C(=O)/C(=C\c2ccc(OC(=O)c3ccco3)c(OC)c2)SC1=S	111.1
COc1cc(/C=N/NC(=O)c2ccncc2)ccc1OCc1cnc(Cl)s1	239.5*
CCc1ccc(NC(=O)N(CCN2CCOCC2)Cc2ccc3c(c2)CCCN3CC)cc1	-8.3
COCCn1c(Cc2ccccc2)nnc1SCc1ccc([N+](=O)[O-])cc1	-2.7
CC(=O)c1ccc(NC(=O)Nc2ccccc2)cc1	0.0
O=Cc1cn(CC(=O)N2CCOCC2)c2ccccc12	411.1*
SMILES	Insulin prom act
CCOc1ccc(NC(=O)CN(c2cccc(C(F)(F)F)c2)S(C)(=O)=O)cc1	-6.9
COc1ccc(/C=C/CN2CCCC(CCC(=O)NCc3ccc(F)c(F)c3)C2)cc1 (stereo not drawn)	141.7
CCCCOc1ccc(C2C3CN(C(=O)OCC)CC=C3C(C#N)=C(N)C2(C#N)C#N)cc1OC (stereo not drawn)	5.4
Cc1cccc(C(=O)Nc2nccs2)c1[N+](=O)[O-]	-3.7
O=C(Cc1ccccc1)Nc1cc(C(=O)c2ccccc2)ccc1N1CCOCC1	0.0
COc1ccc(N2C(=O)c3ccc(C(=O)OC(C)C)cc3C2=O)cc1	-64.3
